Data published in ChEMBL document CHEMBL1155438, “Design and syntheses of permethyl ningalin B analogues: potent multidrug resistance (MDR) reversal agents of cancer cells” (J Med Chem, 2010).
Calls of active or inactive are those of the source. The rule behind the calls is not given here.

Tests used:
[1] = Cytotoxicity against wild type human LCC-6 cells after 3 days by MTS assay; type: cell-based; conditions: LCC-6, 72 h
[2] = Cytotoxicity against multidrug-resistant human LCC-6 cells after 3 days by MTS assay; type: cell-based; conditions: LCC-6, 72 h
L929 = test: Cytotoxicity against mouse L929 cells after 3 days by MTS assay; type: cell-based; conditions: L929, 72 h
[3] = molecular target: T1, ATP-dependent translocase ABCB1 (Homo sapiens, UniProt P08183); test: Inhibition of P-gp-mediated paclitaxel-resistance in P-glycoprotein-expressing human LCC-6 cells assessed as fold decrease in paclitaxel IC50 for cytotoxic activity at 1 uM after 5 days by MTS assay relative to control; type: cell-based; conditions: lcc-6, 120 h
Method in brief: (§1)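 ABCB1-transfected LCC6MDR cells (6000 per well) given serial paclitaxel, doxorubicin or vincristine with or without 1 μM modulator for 5 days at 37 °C. MTS/PMS added for 2 h, absorbance 490 nm. IC50 from dose-response curves. RF = IC50 without modulator / IC50 with modulator; mean ± SEM.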

[4] = molecular target: T1, ATP-dependent translocase ABCB1; test: Inhibition of P-gp-mediated paclitaxel-resistance in P-glycoprotein-expressing human LCC-6 cells assessed as fractional inhibitory concentration index at 0.5 uM after 5 days by MTS assay in presence of 1-(3,4,5-Trimethoxybenzyl)-3,4-bis(3,4-dimethoxyphenyl)-1H-pyrrole-2,5-dione; type: cell-based; conditions: lcc-6, 120 h
Method in brief: (§2)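 LCC6MDR cells (6000 per well) given two modulators at 0.5 μM each, with serial paclitaxel, doxorubicin or vincristine, for 5 days at 37 °C. IC50 by MTS absorbance at 490 nm. FIC values come from IC50 relative to each modulator alone at 1 μM, and FICI is the sum (modified Chou–Talalay). Synergy: FICI ≤0.5; additive: 0.5–4; antagonism: >4.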

[5] = molecular target: T1, ATP-dependent translocase ABCB1; test: Inhibition of P-gp-mediated paclitaxel-resistance in P-glycoprotein-expressing human LCC-6 cells assessed as fractional inhibitory concentration index at 0.5 uM after 5 days by fraction affected plot assay in presence of 1-(3,4,5-Trimethoxybenzyl)-3,4-bis(3,4-dimethoxyphenyl)-1H-pyrrole-2,5-dione; type: cell-based; conditions: lcc-6, 120 h
LCC-6 = test: Increase in doxorubicin concentration in wild type human LCC-6 cells at 3 uM after 150 mins by spectrofluorimetry; type: functional, cell-based
Method in brief: (§3)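 Cells (1 × 10⁶ LCC6 or LCC6MDR) incubated with 20 μM doxorubicin plus modulator for 150 min at 37 °C; 0.4% DMSO as negative control. Cells washed in cold PBS pH 7.4 and lysed in 0.75 M HCl/0.2% Triton X-100 in isopropanol. Supernatant doxorubicin fluorescence read at ex 460/em 610 nm. Duplicate, repeated twice; mean ± SEM.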

[6] = molecular target: T1, ATP-dependent translocase ABCB1; test: Inhibition of P-gp-mediated doxorubicin-resistance in P-glycoprotein-expressing human LCC-6 cells assessed as fractional inhibitory concentration index at 0.5 uM after 5 days by MTS assay in presence of 1-(3,4,5-Trimethoxybenzyl)-3,4-bis(3,4-dimethoxyphenyl)-1H-pyrrole-2,5-dion; type: cell-based; conditions: lcc-6, 120 h; method in brief: as §2
[7] = molecular target: T1, ATP-dependent translocase ABCB1; test: Inhibition of P-gp-mediated vincristine-resistance in P-glycoprotein-expressing human LCC-6 cells assessed as fold decrease in vincristine IC50 for cytotoxic activity at 1 uM after 5 days by MTS assay; type: cell-based; conditions: lcc-6, 120 h; method in brief: as §1
[8] = molecular target: T1, ATP-dependent translocase ABCB1; test: Inhibition of P-gp-mediated doxorubicin-resistance in P-glycoprotein-expressing human LCC-6 cells assessed as increase in intracellular doxorubicin accumulation at 8 to 16 uM after 150 mins by spectrofluorimetry; type: cell-based; conditions: lcc-6, 2.5 h; method in brief: as §3
[9] = molecular target: T1, ATP-dependent translocase ABCB1; test: Inhibition of P-gp-mediated vincristine-resistance in P-glycoprotein-expressing human LCC-6 cells assessed as fractional inhibitory concentration index at 0.5 uM after 5 days by MTS assay in presence of 1-(3,4,5-Trimethoxybenzyl)-3,4-bis(3,4-dimethoxyphenyl)-1H-pyrrole-2,5-dione; type: cell-based; conditions: lcc-6, 120 h; method in brief: as §2
[10] = Noncompetitive inhibition of P-gp-mediated doxorubicin transport in multidrug-resistant human LCC-6 cells after 150 mins by dixon plot analysis; type: cell-based
Method in brief: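 LCC6MDR cells (1 × 10⁶) incubated with doxorubicin at 1.5, 4.4, 13.3 or 40 μM and modulator at 0, 0.5, 1 or 2 μM for 150 min at 37 °C. Lysis and fluorescence done as in the accumulation assay. Ki taken from a Dixon plot of reciprocal retention rate vs modulator concentration. Slope replot vs 1/[doxorubicin] used to assign mechanism. Two to four experiments.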

[11] = molecular target: T1, ATP-dependent translocase ABCB1; test: Inhibition of P-gp-mediated doxorubicin-resistance in P-glycoprotein-expressing human LCC-6 cells assessed as fold decrease in doxorubicin IC50 for cytotoxic activity at 1 uM after 5 days by MTS assay; type: cell-based; conditions: lcc-6, 120 h; method in brief: as §1
[12] = molecular target: T1, ATP-dependent translocase ABCB1; test: Inhibition of P-gp-mediated doxorubicin-resistance in P-glycoprotein-expressing human LCC-6 cells assessed as increase in intracellular doxorubicin accumulation at 3 uM after 150 mins by spectrofluorimetry relative to control; type: cell-based; conditions: lcc-6, 2.5 h; method in brief: as §3
[13] = molecular target: T1, ATP-dependent translocase ABCB1; test: Inhibition of P-gp-mediated doxorubicin-resistance in P-glycoprotein-expressing human LCC-6 cells assessed as increase in intracellular doxorubicin accumulation at 0.25 to 3 uM after 150 mins by spectrofluorimetry; type: cell-based; conditions: lcc-6, 2.5 h; method in brief: as §3

T1 sequence (P08183 whole entry): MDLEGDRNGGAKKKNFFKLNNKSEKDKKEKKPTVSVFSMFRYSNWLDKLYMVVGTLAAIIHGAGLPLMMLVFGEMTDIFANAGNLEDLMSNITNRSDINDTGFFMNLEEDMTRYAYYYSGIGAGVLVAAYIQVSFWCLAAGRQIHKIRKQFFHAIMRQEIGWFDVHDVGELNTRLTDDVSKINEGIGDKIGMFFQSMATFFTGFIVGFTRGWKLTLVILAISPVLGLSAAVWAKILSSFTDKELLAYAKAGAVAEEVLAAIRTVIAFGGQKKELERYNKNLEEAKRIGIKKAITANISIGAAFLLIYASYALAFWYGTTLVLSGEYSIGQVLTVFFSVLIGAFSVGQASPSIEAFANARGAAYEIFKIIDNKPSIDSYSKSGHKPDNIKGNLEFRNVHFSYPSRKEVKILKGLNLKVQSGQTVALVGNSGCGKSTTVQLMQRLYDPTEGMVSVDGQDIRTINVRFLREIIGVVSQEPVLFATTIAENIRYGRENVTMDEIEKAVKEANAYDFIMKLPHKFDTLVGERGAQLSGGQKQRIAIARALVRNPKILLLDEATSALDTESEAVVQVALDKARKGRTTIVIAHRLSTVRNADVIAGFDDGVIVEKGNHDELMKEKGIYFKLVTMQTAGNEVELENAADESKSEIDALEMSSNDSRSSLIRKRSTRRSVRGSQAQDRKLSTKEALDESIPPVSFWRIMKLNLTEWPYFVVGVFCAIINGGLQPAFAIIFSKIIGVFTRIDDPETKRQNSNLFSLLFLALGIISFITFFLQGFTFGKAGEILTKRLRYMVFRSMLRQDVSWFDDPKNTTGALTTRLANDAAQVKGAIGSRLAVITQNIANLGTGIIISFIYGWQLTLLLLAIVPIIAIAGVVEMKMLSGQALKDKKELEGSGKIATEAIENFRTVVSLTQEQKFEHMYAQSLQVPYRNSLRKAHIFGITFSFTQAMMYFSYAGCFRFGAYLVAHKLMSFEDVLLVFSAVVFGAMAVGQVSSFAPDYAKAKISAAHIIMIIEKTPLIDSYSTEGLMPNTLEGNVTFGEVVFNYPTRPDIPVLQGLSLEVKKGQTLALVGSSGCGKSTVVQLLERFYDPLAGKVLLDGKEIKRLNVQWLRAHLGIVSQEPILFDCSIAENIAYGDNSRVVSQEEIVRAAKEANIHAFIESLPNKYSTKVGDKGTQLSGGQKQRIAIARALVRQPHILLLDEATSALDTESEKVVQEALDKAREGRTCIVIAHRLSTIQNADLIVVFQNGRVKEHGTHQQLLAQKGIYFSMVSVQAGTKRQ

SMILES | IC50 [1] [µM] | IC50 [2] [µM] | IC50 (L929) [µM] | fold change (FC) [3] | other results
COc1ccc(C2=C(c3ccc(OC)c(OC)c3)C(=O)N(CN3C(=O)C(c4ccc(OC)c(OC)c4)=C(c4ccc(OC)c(OC)c4)C3=O)C2=O)cc1OC | > 100 | > 100 | > 100 | 8 | 
COc1ccc(C2=C(c3ccc(OC)c(OC)c3)C(=O)N(CCc3cc(OC)c(OC)c(OC)c3)C2=O)cc1OC | > 100 | > 100 | > 100 | 4.5 | 
COc1ccc(CN2C(=O)C(c3ccc(OC)c(OC)c3)=C(c3ccc(OC)c(OC)c3)C2=O)cc1OC | > 100 | > 100 | > 100 | 12.4 | fractional inhibitory concentration index (FICI) [4]: 2.21; fractional inhibitory concentration index (FICI) [5]: 2.21
COc1ccc(CN2C(=O)C(c3ccc(OC)c(OC)c3)=C(c3ccc(OC)c(OC)c3)C2=O)cc1 | > 100 | > 100 | > 100 | 9.3 | 
COc1ccc(CCN2C(=O)C(c3ccc(OC)c(OC)c3)=C(c3ccc(OC)c(OC)c3)C2=O)cc1 | 32.5 | 18 | 21.6 | 10.7 | fractional inhibitory concentration index (FICI) [4]: 1.61; fractional inhibitory concentration index (FICI) [5]: 1.61
COc1ccc(C(=O)CN2C(=O)C(c3ccc(OC)c(OC)c3)=C(c3ccc(OC)c(OC)c3)C2=O)cc1 | > 100 | 90 | > 100 | 9.9 | Activity (LCC-6): inactive; fractional inhibitory concentration index (FICI) [6]: 1.26; fold change (FC) [7]: 9.3; Activity [8]: Not Active; fractional inhibitory concentration index (FICI) [9]: 0.89; fractional inhibitory concentration index (FICI) [4]: 0.42; Ki [10]: 5.4 µM; fold change (FC) [11]: 5.2; fold change (FC) [12]: 2.1; Activity [13]: Active; fractional inhibitory concentration index (FICI) [5]: 0.42
COc1ccc(C2=C(c3ccc(OC)c(OC)c3)C(=O)N(CC(=O)c3ccccc3)C2=O)cc1OC |  | > 100 | > 100 | 3.9 | 
COc1ccc(C2=C(c3ccc(OC)c(OC)c3)C(=O)N(Cc3cc(OC)c(OC)c(OC)c3)C2=O)cc1OC | > 100 | > 100 | > 100 | 18.2 | Activity (LCC-6): inactive; fold change (FC) [7]: 14.6; Activity [8]: Not Active; Ki [10]: 5.5 µM; fold change (FC) [11]: 9.5; fold change (FC) [12]: 3; Activity [13]: Active
COc1ccc(-c2cn(Cc3cc(OC)c(OC)c(OC)c3)c(OCc3cc(OC)c(OC)c(OC)c3)c2-c2ccc(OC)c(OC)c2)cc1OC | > 100 | > 100 | > 100 | 1.6 | 
COc1ccc(C2=C(c3ccc(OC)c(OC)c3)C(=O)N(Cc3ccccc3)C2=O)cc1OC |  |  |  | 7.9 | 
COc1ccc(C2=C(c3ccc(OC)c(OC)c3)C(=O)N(CCCN3C(=O)C(c4ccc(OC)c(OC)c4)=C(c4ccc(OC)c(OC)c4)C3=O)C2=O)cc1OC | > 100 | > 100 | > 100 | 5.2 | 
COc1ccc(C2=C(c3ccc(OC)c(OC)c3)C(=O)N(CCc3ccccc3)C2=O)cc1OC |  | > 100 | > 100 | 3.6 | 
COc1ccc(C2=C(c3ccc(OC)c(OC)c3)C(=S)N(Cc3ccccc3)C2=O)cc1OC |  | > 100 | > 100 | 3.4 | 
COc1ccc(C2=C(c3ccc(OC)c(OC)c3)C(=S)N(CCc3cc(OC)c(OC)c(OC)c3)C2=O)cc1OC |  |  |  | 2.8 | 
COc1ccc(C2=C(c3ccc(OC)c(OC)c3)C(=O)N(CCN3C(=O)C(c4ccc(OC)c(OC)c4)=C(c4ccc(OC)c(OC)c4)C3=O)C2=O)cc1OC |  | > 100 | > 100 | 1.4 | 
COc1ccc(CCN2C(=O)C(c3ccc(OC)c(OC)c3)=C(c3ccc(OC)c(OC)c3)C2=O)cc1OC | > 100 | > 100 | > 100 | 6.9 | 
COc1ccc(C2=C(c3ccc(OC)c(OC)c3)C(=O)N(C/C=C/c3cc(OC)c(OC)c(OC)c3)C2=O)cc1OC | > 100 | > 100 | > 100 | 6.2 | 
COc1ccc(C2=C(c3ccc(OC)c(OC)c3)C(=O)N(CCCc3cc(OC)c(OC)c(OC)c3)C2=O)cc1OC | > 100 | > 100 | > 100 | 4.7 | 
C/C=C/C[C@@H](C)C(=O)[C@H]1C(=O)N[C@@H](C(C)C)C(=O)N(C)CC(=O)N(C)[C@@H](CC(C)C)C(=O)N[C@@H](C(C)C)C(=O)N(C)[C@@H](CC(C)C)C(=O)N[C@@H](C)C(=O)N[C@H](C)C(=O)N(C)[C@@H](CC(C)C)C(=O)N(C)[C@@H](CC(C)C)C(=O)N(C)[C@@H](C(C)C)C(=O)N1C [VALSPODAR] |  |  |  | 101.8 | 
COc1ccc(C(=O)CN2C(=O)C(c3ccc(OC)c(OC)c3)=C(c3ccc(OC)c(OC)c3)C2=O)cc1OC | > 100 | > 100 | > 100 | 8.2 | fractional inhibitory concentration index (FICI) [4]: 2.05; fractional inhibitory concentration index (FICI) [5]: 2.05
COc1ccc(C2=C(c3ccc(OC)c(OC)c3)C(=O)N(CCO)C2=O)cc1OC |  | 84 | > 100 | 1.8 | 
